Rows were chosen to be rich in hits. Some 4.2% of all compounds tested hit in one or more screens of this group.
ANO1 block: TMEM16A chloride channel inhibitors, primary screen, cell-based, HTS. actives 1.2% (n = 310,000). normalized B-score (activity score, 25-100; higher = stronger inhibition) at 10 µM. HEK293 TMEM16A/YFP iodide influx fluorescence, ionomycin;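 active means ratio plate-corrected score three or more library SD toward inhibition, starting fluorescence score within five deviations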;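 further: score derived from kinetic fluorescence span divided by baseline fluorescence per well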
UPR XBP1 act: activators of adaptive XBP1 UPR arm, primary screen, cell-based, CHO-XBP1 luciferase reporter, luminescence, uHTS; IRE1-XBP1 UPR activation; percent of tunicamycin response, DMSO as zero; activation, % at 20 µM; actives 0.33% (n = 330,000); AID 463104, 2010;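 active means versus positive control, 20 µM dose yields 30% or more activation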
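Material: IRE1-XBP1 luciferase reporter CHO line / Quantity: one thousand reporter cells per well / Buffer or medium: F12 with 10% serum / Compound: 20 µM single concentration, DMSO 1% / Times: 6 h treatment, 37 °C / Detection: Steady-Glo luciferase glow luminescence, 10 min after reagent addition / Benchmarks: tunicamycin high, DMSO low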
Lipid droplet: inhibitors of hepatocyte lipid droplet formation, primary screen, imaging, high-throughput imaging, BODIPY stain; AML12 mouse hepatocytes, oleate lipid droplets; inhibition, % at 6.5 µM; actives 0.4% (n = 240,000);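 active means lipid droplet intensity inhibited by at least 50%, with more than 500 cells counted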
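Material: mouse AML12 hepatocyte cell line, fixed after treatment; Timing: compound with oleate, overnight; Technique: high-content imaging of BODIPY-stained droplets and DAPI nuclei; Probe or stimulus: oleate, 100 µM final; Dosing: compound at 6.5 µM only.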
ANO1 activ: TMEM16A chloride channel activators or potentiators, primary screen, cell-based, HTS; HEK293 TMEM16A/YFP-H148Q/I152L, iodide quench fluorescence; hits give low values; Anoctamin-1 (Mus musculus), Q8BHY3; actives 0.3% (n = 340,000); B-score at 10 µM;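 active means fluorescence-ratio B-score plate-corrected deviation score at least 3 library SD below zero, with starting fluorescence score within 5 deviations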;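 further: channel opened by trigger with iodide after compound preincubation; score built on the fluorescence ratio of max minus min over baseline; more negative score means more quench and so TMEM16A activation or potentiation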
UPR CHOP act: activators of apoptotic CHOP UPR arm, primary screen, cell-based, CHO-CHOP luciferase reporter, luminescence, uHTS; UPR activation; percent of tunicamycin response over DMSO baseline; activation, % at 10 µM; actives 0.34% (n = 330,000);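 active means at 10 µM dose, activation of 40% or more, normalized to positive control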
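Dosing – one dose, 10 µM in 0.5% DMSO · System – CHO-CHOP cells, stable luciferase reporter of PERK-eIF2a-CHOP signalling · Input – 500 cells/well · Control set – tunicamycin 10 µg/mL final as positive, DMSO-only wells as negative · Timing – 6 h compound treatment, 37 °C · Measure – % activation vs tunicamycin · Technique – luminescence read with Steady-Glo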
CHOP inhibitor: inhibitors of CHOP promoter induction, primary screen, cell-based, unfolded protein response, luciferase reporter; CHO-K1 CHOP-promoter luciferase, tunicamycin-induced, 15-18 h; inhibition, % at 10 µM; actives 3.8% (n = 220,000);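 active means compounds that reduced the stress-induced luciferase reporter signal by more than about 70% of percent inhibition, limit read from the data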
CHOP inh conf: retest of CHOP induction inhibitors, confirmation, cell-based | shares compounds with CHOP inhibitor | CHO-CHOP promoter luciferase reporter, tunicamycin-induced, luminescence | inhibition, % at 10 µM | actives 45% (n = 2,100);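 active means mean of three repeat readings of reporter signal inhibition above a set limit, cut at about 70% in these data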
Of the large screens only hits and unclear results are named; the others gave an inactive call (follow-up assays come after a bar, where shown).

Cc1ccc(Cl)cc1N1CCN(C(=O)Cn2ccc3ccccc3c2=O)CC1	none (no result: Lipid droplet)
Cc1ccc(SCCC(=O)N/N=C/c2cccnc2)cc1	none
CCNC(=O)NC(=O)C(C)OC(=O)c1oc2ccccc2c1CSC1CCCCC1 (stereo not given)	CHOP inhibitor 99 | CHOP inh conf inactive
CCC1C(=O)CC(c2ccccc2)NC1c1ccccc1 (stereo not given)	none
Nc1nc(-c2ccccn2)nc(N)c1Cc1ccccc1F	none (no result: Lipid droplet)
CCOC(=O)C1=C(O)/C(=C/c2ccc(CNC(=O)C(=O)Nc3ccc(C)cc3)o2)N=C1C	CHOP inhibitor 106 | CHOP inh conf 109
O=C1C=CC(=O)N1N(c1ccccc1)c1ccccc1	CHOP inhibitor 107 | CHOP inh conf 118
CCCSc1cc(NCCOC(C)=O)c([N+](=O)[O-])c2nonc12	none
Cc1cc(C)c2[nH]c(C(=O)Nc3ccc(F)cc3Br)cc2c1	none (no result: CHOP inhibitor)
O=C(COC(=O)/C=C/C(=O)OCC(=O)NC12CC3CC(CC(C3)C1)C2)NC12CC3CC(CC(C3)C1)C2	CHOP inhibitor 105 | CHOP inh conf inactive
O=C(c1nnsc1S(=O)(=O)c1ccc(Cl)cc1)N1CCOCC1	CHOP inhibitor 102 (no result: ANO1 block) | CHOP inh conf 95
COc1cc(C(=O)Nc2sc3c(c2C(=O)NCc2ccco2)CCCC3)cc(OC)c1OC	none
COc1ccc(C(=O)Nc2nnc(-c3ccco3)s2)cc1	CHOP inhibitor 107 | CHOP inh conf 73
Fc1ccccc1N1CCN(CC2CCCCC2)CC1	none (no result: CHOP inhibitor)
CCOc1ccc(N2C(=O)C3Sc4[nH]c(=O)sc4C(c4ccc(OC)c(OC)c4)C3C2=O)cc1 (stereo not given)	none
CC(C)C(C)NC(=O)CSc1nnc(-c2c[nH]c3ccccc23)o1 (stereo not given)	none
Cc1cccc(NC(=O)Nc2cccc(C#N)c2)n1	none
c1ccc(-c2cn3nc4c(nc3n2)CCCC4)cc1	none
Cc1cc(C)c(S(=O)(=O)c2ccccc2)c(OC(=O)c2cc(F)c(F)cc2Cl)n1	CHOP inhibitor 107 (no result: Lipid droplet) | CHOP inh conf 139
Cc1nc(COC(=O)c2cc(O)c3ccccc3c2O)cs1	CHOP inhibitor 104 (no result: ANO1 block, UPR XBP1 act, UPR CHOP act) | CHOP inh conf 120
CCN(CC)C(=S)Sc1c(-c2ccccc2)c2cc(Cl)ccc2[nH]c1=O	CHOP inhibitor 97 | CHOP inh conf inactive
O=C(COc1ccc(Cl)cc1)N(Cc1ccccc1)c1nc(-c2ccccc2)cs1	CHOP inhibitor 103 (no result: Lipid droplet) | CHOP inh conf inactive
O=C1N=C2N(CCN3CCCCC3)c3ccccc3N2/C1=C\c1ccc([N+](=O)[O-])o1	CHOP inhibitor 107 (no result: ANO1 block, UPR XBP1 act, ANO1 activ, UPR CHOP act) | CHOP inh conf inactive
O=C(Nc1ccccc1)Nc1ccc(Br)cc1F	none
O=C(O)c1ccccc1-c1ccccc1C(=O)NCc1ccccc1Cl	none (no result: CHOP inhibitor)
C=CCn1c(CCc2cc(C(C)(C)C)c(O)c(C(C)(C)C)c2)n[nH]c1=S	CHOP inhibitor 101 | CHOP inh conf 86
COC(=O)c1cc(C(=O)N2CCc3ccccc32)cc([N+](=O)[O-])c1	none (no result: Lipid droplet, CHOP inhibitor)
CN1CC(c2ccccc2)C2(SC(=S)N(Cc3ccco3)C2=O)C12C(=O)Nc1ccccc12 (stereo not given)	CHOP inhibitor 101 | CHOP inh conf 84
COc1ccc2cc3c(N)nn(C(=O)c4cccc(F)c4)c3nc2c1	none
CSCCC(NS(=O)(=O)c1ccc(Cl)cc1)C(=O)OCc1cccc(Cl)c1 (stereo not given)	CHOP inhibitor 106 | CHOP inh conf inactive

Assay outcomes from PubChem BioAssay.
